In data set [1] the test system is Plasmodium falciparum. In words: Antiplasmodial activity against Plasmodium falciparum D6. Type of data set: functional, organism-based.
For another data set, the system named is MRC5. In words: Cytotoxicity against MRC5 cells. Format: cell-based, Homo sapiens. The conditions noted are these: for IC50: Homo sapiens, MRC5. Summed up: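 MRC5 cells were cultured for 5 days in the presence of drug, with viability read by colorimetric MTT. IC50 was taken from the concentration–response curve and is the mean of three independent experiments.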

Data set [2] deals with Plasmodium falciparum. In words: Antiplasmodial activity against Plasmodium falciparum FcB1. Type of data set: functional, organism-based. Summed up: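 P. falciparum FcB1 (chloroquine-resistant) was kept in continuous culture in human erythrocytes. Growth inhibition was read by [³H]hypoxanthine incorporation. IC50 was taken from the drug concentration–response curve and is the mean of three independent experiments.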

Data set [3] can be described thus: Selectivity index, ratio of IC50 for MRC5 cells to IC50 for Plasmodium falciparum FcB1. Type of data set: functional. Summed up:
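Ratio of MRC5 IC50 to P. falciparum FcB1 IC50. MRC5 IC50 came from a 5-day drug exposure read by MTT. Parasite IC50 came from [³H]hypoxanthine incorporation in erythrocyte cultures. Both were taken from concentration–response curves as means of three independent experiments.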

For data set [4], the system named is Plasmodium yoelii. In words: Antiplasmodial activity as reduced parasitaemia against Plasmodium yoelii N67 infected Swiss mice (Mus musculus) at 50 mg/kg peroral dose. Format: functional. The conditions noted are these: route oral. Summed up: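 Peters 4-day suppressive test in mice infected with P. yoelii nigeriensis N67. Compound was given orally (0.5 ml) daily from day 0, at 10 or 50 mg/kg as per line. Groups had five mice, with a vehicle-only untreated group. Day-4 parasitemia was counted on Diff Quick-stained blood smears. % inhibition was calculated against untreated mice.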

Data set [5] relates to Plasmodium falciparum. In words: In vitro antiplasmodial activity against Plasmodium falciparum Thai.
In data set [6] the test system is Plasmodium falciparum. In words: Antiplasmodial activity against chloroquine-resistant Plasmodium falciparum K1. Format: functional, organism-based. Summed up:
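Parasites kept in continuous culture on human erythrocytes; growth measured by [3H]hypoxanthine incorporation. IC50 taken from the drug concentration–response curve, mean of three independent experiments.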

The test system of data set [7] is Plasmodium yoelii. In words: Antiplasmodial activity as reduced parasitaemia against Plasmodium yoelii N67 infected Swiss mice (Mus musculus) at 10 mg/kg peroral dose. Type of data set: functional. The conditions noted are these: route oral. Summed up:
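4-day suppressive test in P. yoelii nigeriensis N67-infected mice, five per group. Dosing oral, once daily from day 0, 0.5 ml/mouse. Untreated group received vehicle only. Parasitemia read on day 4 from Diff Quick-stained blood smears. Percent inhibition calculated against untreated mice. Deaths counted at day 14.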

By IC50 is commonly meant the concentration at which inhibition is half-maximal. In turn, `CCOC(=O)COc1cc(-c2cc(=O)c3c(O)cc(OCC(=O)N4CCN(Cc5ccc(Cl)cc5)CC4)cc3o2)ccc1OC` returned an IC50 in the data set on Plasmodium falciparum [1] of 6 µM.
For the molecule `CCOC(=O)COc1cc(-c2cc(=O)c3c(O)cc(OCC(=O)N4CCN(C(=O)OC(C)(C)C)CC4)cc3o2)ccc1OC`, the IC50 in the data set on MRC5 came to 3.8 µM; in the data set with Plasmodium falciparum [2], 1.8 µM. The “Ratio IC50” value in data set [3] is on record as 2.1.
The inhibition in vivo is the change of the read-out against control, counted positive when it falls. In the data set with Plasmodium yoelii [4], `COc1ccc(CN2CCN(C(=O)COc3ccc4c(=O)cc(-c5cc(C(C)(C)C)c(O)c(C(C)(C)C)c5)oc4c3)CC2)c(OC)c1OC` showed an inhibition in vivo at 50 mg/kg of 38.5%. The concentration for half-maximal inhibition (IC50) was more than 150 µM in the data set on MRC5, 1.2 µM in the data set with Plasmodium falciparum [2], 0.9 µM with Plasmodium falciparum [5] and 0.4 µM in the data set with Plasmodium falciparum [6]. Also, the “Ratio IC50” value in data set [3] is listed as more than 125. In the data set with Plasmodium yoelii [7], this molecule had an inhibition in vivo at 10 mg/kg of 24.1%.
With `CCN(CC)CCCC(C)Nc1ccnc2cc(Cl)ccc12` (stereo unspecified) [CHLOROQUINE], in the data set with MRC5 (human, mrc5), the result was Active.
Turning to `CCOC(=O)COc1cc(-c2cc(=O)c3c(O)cc(OCC(=O)N4CCN(Cc5ccc(OCc6ccccc6)c(OC)c5OC)CC4)cc3o2)ccc1OC`, the IC50 in the data set with MRC5 was 10 µM; in the data set on Plasmodium falciparum [2], 2.8 µM. Further, the “Ratio IC50” value in data set [3] is given as 3.6.
For `CCOC(=O)COc1cc(-c2cc(=O)c3c(O)cc(OCC(=O)N4CCN(Cc5c(OC)cc(OC)cc5OC)CC4)cc3o2)ccc1OC`, in that order: 9.5 µM, 1.9 µM and 5.
With `CCCCCCOc1cc(-c2cc(=O)c3c(O)cc(OCC(=O)N4CCN(Cc5ccc(OC)c(OC)c5OC)CC4)cc3o2)ccc1OC`, the concentration for half-maximal inhibition (IC50) in the data set with Plasmodium falciparum [2] is 3.9 µM.
In the case of `COc1ccc(CN2CCN(C(=O)COc3ccc4c(=O)cc(-c5ccccc5)oc4c3)CC2)c(OC)c1OC`, in the data set on Plasmodium falciparum [2], half-maximal inhibition (IC50) required 13 µM.
Regarding `CCOC(=O)COc1cc(O)c2c(=O)cc(-c3ccc(OC)c(OCC(=O)N4CCN(Cc5ccc(OC)c(OC)c5OC)CC4)c3)oc2c1`, the concentration for half-maximal inhibition (IC50) in the data set on Plasmodium falciparum [1] was determined as 6.2 µM.
For the molecule `CCOC(=O)COc1cc(-c2cc(=O)c3c(O)cc(OCC(=O)N4CCN(Cc5ccc(O)c(OC)c5OC)CC4)cc3o2)ccc1OC`, the half-maximal inhibitory concentration (IC50) in the data set on MRC5 came to 10 µM; in the data set on Plasmodium falciparum [2] it was 0.6 µM; with Plasmodium falciparum [5] it was 1.2 µM; in the data set on Plasmodium falciparum [6], 0.4 µM. In addition, the “Ratio IC50” value in data set [3] worked out at 16.7.
Regarding `COc1ccc(-c2cc(=O)c3c(O)cc(OCC(=O)N4CCN(Cc5ccc(OC)c(OC)c5OC)CC4)cc3o2)cc1OCC(=O)N1CCN(Cc2ccc(OC)c(OC)c2OC)CC1`, the IC50 in the data set with MRC5 is 1 µM; with Plasmodium falciparum [1], 0.18 µM.
In the case of `CCOC(=O)COc1cc(-c2cc(=O)c3c(O)cc(OCC(=O)N4CCN(Cc5ccc(OC)c(OC)c5)CC4)cc3o2)ccc1OC`, it took 4.7 µM to reach half-maximal inhibition in the data set with Plasmodium falciparum [1] (IC50).
For `COc1ccc(-c2cc(=O)c3c(O)cc(OCC(=O)N4CCN(Cc5ccc(OC)c(OC)c5OC)CC4)cc3o2)cc1OCC(=O)OC(C)(C)C`, the concentration for half-maximal inhibition (IC50) with MRC5 is more than 140 µM; in the data set with Plasmodium falciparum [2] it was 1.7 µM; in the data set with Plasmodium falciparum [5], 1.5 µM; in the data set with Plasmodium falciparum [6], 1.4 µM. Further, the “Ratio IC50” value in data set [3] is more than 82.
Molecule `CCOC(=O)COc1cc(-c2cc(=O)c3c(O)cc(OCC(=O)N4CCN(Cc5ccc(OC)c(OC)c5OC)CC4)cc3o2)ccc1OC` registered an inhibition in vivo at 50 mg/kg in the data set on Plasmodium yoelii [4] of 43.1%. In addition, the IC50 in the data set on MRC5 was more than 70 µM; with Plasmodium falciparum [1] it was 0.5 µM; in the data set with Plasmodium falciparum [2] it was 1 µM; in the data set on Plasmodium falciparum [5], 13 µM; in the data set on Plasmodium falciparum [6], 13 µM. The “Ratio IC50” value in data set [3] is recorded as more than 140. The molecule also yielded an inhibition in vivo at 10 mg/kg in the data set with Plasmodium yoelii [7] of 27.1%.
`CCOC(=O)COc1cc(-c2cc(=O)c3c(O)cc(OCCN4CCN(Cc5ccc(OC)c(OC)c5OC)CC4)cc3o2)ccc1OC`: the half-maximal inhibitory concentration (IC50) in the data set on MRC5 was found to be 18 µM; with Plasmodium falciparum [2], 4.3 µM. For the same molecule, the “Ratio IC50” value in data set [3] was found to be 4.2.
In turn, `CCOC(=O)COc1cc(-c2cc(=O)c3c(O)cc(OCC(=O)N4CCN(Cc5cc(OC)c(OC)c(OC)c5)CC4)cc3o2)ccc1OC` yielded an IC50 with Plasmodium falciparum [1] of 4 µM.
For `COc1ccc(-c2cc(=O)c3c(O)cc(OCC(=O)N4CCN(Cc5ccc(OC)c(OC)c5OC)CC4)cc3o2)cc1OC1CCCC1`, the half-maximal inhibitory concentration (IC50) in the data set with MRC5 is more than 150 µM; in the data set with Plasmodium falciparum [2], 2.8 µM. Further, the “Ratio IC50” value in data set [3] is more than 53.
`CCOC(=O)COc1cc(-c2cc(=O)c3c(O)cc(OCC(=O)N4CC[N+]([O-])(Cc5ccc(OC)c(OC)c5OC)CC4)cc3o2)ccc1OC` showed a half-inhibitory concentration (IC50) in the data set with Plasmodium falciparum [2] of 19 µM.
Turning to `CCOC(=O)COc1cc(-c2cc(=O)c3c(O)cc(OCC(=O)N4CCN(C)CC4)cc3o2)ccc1OC`, in the data set with Plasmodium falciparum [2], the midpoint of inhibition, the IC50, lay at 26 µM.
The same measure, in the same setting: the same measure for `COc1ccc(CN2CCN(C(=O)COc3cc(O)c4c(=O)cc(-c5ccccc5)oc4c3)CC2)c(OC)c1OC`: 14 µM; for `CCOC(=O)COc1cc(-c2cc(=O)c3c(O)cc(OCC(=O)N4CCN(Cc5ccc(OC)cc5)CC4)cc3o2)ccc1OC`: 8.9 µM.
Consider `CCOC(=O)COc1cc(-c2cc(=O)c3c(O)cc(OCC(=O)N4CCN(Cc5ccccc5)CC4)cc3o2)ccc1OC`, for which the IC50 in the data set on Plasmodium falciparum [1] worked out at 9.5 µM.
On the same count and under the same terms, with `CCOC(=O)COc1cc(-c2cc(=O)c3c(O)cc(OCC(=O)N4CCN(Cc5cccc(OC)c5OC)CC4)cc3o2)ccc1OC` the figure was 2.4 µM.
The molecule `CCOC(=O)COc1cc(-c2cc(=O)c3c(O)cc(OCC(=O)N4CC[N+](C)(Cc5ccc(OC)c(OC)c5OC)CC4)cc3o2)ccc1OC` registered an IC50 with Plasmodium falciparum [2] of 41 µM.
Consider `CCOC(=O)COc1cc(-c2cc(=O)c3c(O)cc(OCC(=O)N4CCN(Cc5ccc(OC)cc5OC)CC4)cc3o2)ccc1OC`, for which the IC50 with MRC5 was 5.6 µM; in the data set with Plasmodium falciparum [2], 1.7 µM. Besides, in data set [3], the “Ratio IC50” value is listed as 3.3.
In turn, `COc1ccc(-c2cc(=O)c3c(O)cc(OCC(=O)N4CCN(Cc5ccc(OC)c(OC)c5OC)CC4)cc3o2)cc1O` had an IC50 in the data set on Plasmodium falciparum [1] of 5.3 µM.
Still for that read-out and setting: with `CCOC(=O)COc1cc(OCC(=O)N2CCN(Cc3ccc(OC)c(OC)c3OC)CC2)c2c(=O)cc(-c3ccc(OC)c(OCC(=O)OCC)c3)oc2c1` the figure was 5.4 µM.

Source of the values: ChEMBL document CHEMBL1143810, “Synthesis and antimalarial evaluation of a series of piperazinyl flavones” (Bioorg Med Chem Lett, 2007).
